The text below walks through data of ChEMBL document CHEMBL4665760, “Rational Design and Synthesis of Methyl-β-d-galactomalonyl Phenyl Esters as Potent Galectin-8N Antagonists” (J Med Chem, 2020).

One assay addresses T1, Galectin-8 (Homo sapiens, UniProt O00214).
T1 sequence (O00214 whole entry): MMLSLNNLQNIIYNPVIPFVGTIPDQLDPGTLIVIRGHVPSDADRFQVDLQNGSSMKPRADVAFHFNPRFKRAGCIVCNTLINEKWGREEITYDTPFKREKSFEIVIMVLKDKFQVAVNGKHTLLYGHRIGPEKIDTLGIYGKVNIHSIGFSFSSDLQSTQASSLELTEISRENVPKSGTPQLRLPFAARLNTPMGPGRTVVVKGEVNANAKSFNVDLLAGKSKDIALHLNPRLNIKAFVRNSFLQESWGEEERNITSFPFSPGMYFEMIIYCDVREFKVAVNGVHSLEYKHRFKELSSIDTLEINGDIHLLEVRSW
The assay can be described thus: Binding affinity to N-terminal domain of human galectin-8 (8-154 residues) by ITC assay. The method, boiled down: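 Untagged galectin-8N (residues 8-154) was expressed in bacteria (IPTG induction 4 h, room temperature) and purified on lactosyl-Sepharose at 4 °C. Protein and ligand were in 20 mM Tris pH 7.5, 100 mM NaCl, 4 mM BME, 5% DMSO and degassed. Ligand (0.5 or 1 mM) was titrated into 100 µM protein over 20-25 × 2.5 µl injections, 150 s apart, at 298 K. Blank-corrected data were fitted to an independent-site model for Kd.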
(ITC needs no label: the signal is the heat of the interaction.)

Assay [1] concerns the target T2, Galectin-8 (Homo sapiens) (UniProt O00214).
T2 sequence (whole entry): T1 sequence (O00214 whole entry)
The assay can be described thus: Antagonist activity at galectin-8 in human SUM159PT cells assessed as reduction in galectin-8-induced IL-8 mRNA expression at 500 uM incubated for 24 hrs by real-time PCR analysis. In kind it is cell-based. The method, boiled down:
(§1)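 SUM159 triple-negative breast cancer cells grown in RPMI with 10% FBS and penicillin/streptomycin at 37 °C, 5% CO2. Cells seeded at 50000 cells/cm², then incubated 24 h with compound at 500 µM, with or without 50 nM galectin-8. Means ± SEM from experiments done in duplicates.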
On the technique in general: Real-time PCR tracks product formation cycle by cycle.

Assay [2] addresses T2, Galectin-8 (Homo sapiens). Kind of assay: Antagonist activity at galectin-8 in human SUM159PT cells assessed as reduction in galectin-8-induced IL-1beta mRNA expression at 500 uM incubated for 24 hrs by real-time PCR analysis. It is filed as cell-based. The method, boiled down:
as §1

For assay [3], the target named is T2, Galectin-8 (Homo sapiens). Kind of assay: Antagonist activity at galectin-8 in human SUM159PT cells assessed as reduction in galectin-8-induced IL-6 mRNA expression at 500 uM incubated for 24 hrs by real-time PCR analysis. It is filed as cell-based. Summed up: as §1
In assay [4] the target is T2, Galectin-8 (Homo sapiens). Kind of assay: Potency index, ratio of Kd for lactose to Kd for test compound for binding affinity to N-terminal domain of human galectin-8 (8-154 residues) by ITC assay. To be noted: filed as antagonist.
Assay [5] deals with T2, Galectin-8 (Homo sapiens). Kind of assay: Antagonist activity at galectin-8 in human SUM159PT cells assessed as reduction in galectin-8-induced IL-8 mRNA expression at 1 uM incubated for 24 hrs by real-time PCR analysis. The conditions noted are these: filed as antagonist. In kind it is cell-based. Summed up: (§2)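 SUM159 triple-negative breast cancer cells in RPMI/10% FBS at 37 °C, 5% CO2, seeded at 50000 cells/cm². Galectin-8 (50 nM) stimulated, with or without compound. Dose-response run at 1, 10, 100 and 500 µM.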

The target of assay [6] is T2, Galectin-8 (Homo sapiens). Kind of assay: Antagonist activity at galectin-8 in human SUM159PT cells assessed as reduction in galectin-8-induced IL-6 mRNA expression at 1 uM incubated for 24 hrs by real-time PCR analysis. The conditions noted are these: filed as antagonist. In kind it is cell-based. The method, boiled down:
as §2

Activity calls are given as the source filed them. No cut-off for these calls is given here.

Broadly, the Kd is the constant that tells how readily two partners part at equilibrium. Higher therefore signals lower affinity. Consider `COc1ccc(OC(=O)CC(=O)O[C@H]2[C@@H](O)[C@@H](CO)O[C@@H](OC)[C@@H]2O)cc1`, for which the Kd on Galectin-8 was 9.47 µM.

Turning to `CO[C@@H]1O[C@H](CO)[C@H](O)[C@H](OC(=O)CC(=O)Oc2ccccc2)[C@H]1O`, the dissociation constant (Kd) at Galectin-8 was found to be 12.8 µM.

For the molecule `CC(=O)N[C@H]1[C@H]([C@H](O)[C@H](O)CO)O[C@@](O[C@H]2[C@@H](O)[C@@H](CO)O[C@@H](O[C@H]3[C@H](O)[C@@H](O)[C@H](O)O[C@@H]3CO)[C@@H]2O)(C(=O)O)C[C@@H]1O`, at Galectin-8, the affinity, expressed as Kd, was 2.3 µM.

Consider `COC(=O)CC(=O)O[C@H]1[C@@H](O)[C@@H](CO)O[C@@H](OC)[C@@H]1O`, for which the inhibition entry in assay [1] and in assay [3] was “inactive” throughout. The Antagonist activity result in assay [2] was “inactive”. The same molecule yielded a Kd at Galectin-8 of 24.9 µM.

With `CO[C@@H]1O[C@H](CO)[C@H](O)[C@H](OC(=O)CC(=O)Oc2ccc(Cl)cc2Cl)[C@H]1O`, the Kd on Galectin-8 is 11.9 µM.

With `CO[C@@H]1O[C@H](CO)[C@H](O)[C@H](OC(=O)CC(=O)Oc2ccc(F)cc2)[C@H]1O`, the Ratio in assay [4] worked out at 7. Further, the inhibition entry in assay [5], in assay [1] (filed as antagonist), in assay [6] and in assay [3] (filed as antagonist) was “Active” in each case. In addition, in assay [2] (filed as antagonist), the Antagonist activity entry is “Active”. Further, binding on Galectin-8 was characterised by a dissociation constant (Kd) of 5.72 µM.

Take `CO[C@@H]1O[C@H](CO)[C@H](O)[C@H](OC(=O)CC(=O)O)[C@H]1O`: the inhibition result in assay [1] and in assay [3] was “inactive” in each case. In addition, the Antagonist activity result in assay [2] is “inactive”. This molecule gave a Kd on Galectin-8 of 33.6 µM.

On Galectin-8, `COc1cc(OC)cc(OC(=O)CC(=O)O[C@H]2[C@@H](O)[C@@H](CO)O[C@@H](OC)[C@@H]2O)c1` came in with a Kd of 11 µM. That is a double-digit micromolar value.

As for `CO[C@@H]1O[C@H](CO)[C@H](O)[C@H](OC(=O)CC(=O)OCc2ccccc2)[C@H]1O`, the inhibition entry in assay [5], in assay [1] (filed as antagonist), in assay [6] and in assay [3] (filed as antagonist) was “Active” throughout. Also, in assay [2] (filed as antagonist), the Antagonist activity entry is “Active”. In addition, binding on Galectin-8 was characterised by a dissociation constant (Kd) of 9.17 µM.
